# Screening results (PubChem BioAssay)
# Rows were chosen to be rich in hits. Some 2.4% of all compounds tested hit in one or more screens of this group.
# HNF4A DNA FP = change in binding of human HNF4 alpha to DNA. P41235. HNF4a-FITC DNA binding, fluorescence polarization, 1 h. activity change, % at 10 µM. hit rate 0.3% among 360,000. AID 1224865; in the data active means activity change above about 30%, passing the limit was not always enough
# Neddyl block = cullin neddylation inhibition; TR-FRET cullin neddylation, biochemical; inhibition, % at 25 µM; hit rate 0.58% among 360,000; in the data active means inhibition above about 36%
# Target sequence (P61081 whole entry, looked up): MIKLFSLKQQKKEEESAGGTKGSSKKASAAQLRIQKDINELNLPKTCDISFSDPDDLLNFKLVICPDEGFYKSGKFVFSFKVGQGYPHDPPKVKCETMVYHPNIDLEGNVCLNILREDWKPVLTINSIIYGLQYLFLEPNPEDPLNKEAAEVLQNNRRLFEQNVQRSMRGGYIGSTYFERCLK
# Target sequence (Q13564 whole entry, looked up): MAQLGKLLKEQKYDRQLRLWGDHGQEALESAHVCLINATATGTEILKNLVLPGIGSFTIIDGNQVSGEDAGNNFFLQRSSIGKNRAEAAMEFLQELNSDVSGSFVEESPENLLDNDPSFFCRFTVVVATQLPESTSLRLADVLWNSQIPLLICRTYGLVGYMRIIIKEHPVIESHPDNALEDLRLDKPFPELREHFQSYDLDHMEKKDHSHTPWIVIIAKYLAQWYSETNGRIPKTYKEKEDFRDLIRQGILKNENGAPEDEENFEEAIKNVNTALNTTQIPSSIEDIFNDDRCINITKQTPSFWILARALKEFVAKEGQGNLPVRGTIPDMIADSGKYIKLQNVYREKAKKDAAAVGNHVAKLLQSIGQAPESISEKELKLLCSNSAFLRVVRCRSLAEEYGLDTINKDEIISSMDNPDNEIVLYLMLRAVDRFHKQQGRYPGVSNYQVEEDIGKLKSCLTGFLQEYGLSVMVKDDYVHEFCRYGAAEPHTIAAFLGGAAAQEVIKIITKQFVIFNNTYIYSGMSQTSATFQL
# CSN deneddyl inh = inhibitors of human CSN-mediated cullin deneddylation; Q92905; Purified CSN, SCF-Nedd8-OG deneddylation, fluorescence polarization; inhibition, % at 12.5 µM; hit rate 0.38% among 360,000;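 active means pattern-corrected inhibition above about 35%, with an unprinted fluorescence ratio check between 0.5 and 1.5, limit read from the data, passing the limit was not always enough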;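 further: 0% = enzyme with substrate and 100% = substrate without enzyme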
#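 Schedule: reaction 90 min, room temperature / Assay system: HEK293T-derived human Csn5 enzyme / Input: Csn5 at 0.24 nM final / Measure: inhibition of Csn5 cleavage, % / Control set: substrate-only high control, full reaction low control / Technique: fluorescence polarization of the substrate / Buffer or medium: Tris/NaCl/DTT buffer, pH 7.5 / Reagent: SCFSkp2-Nedd8OG substrate at 10 nM final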
# Rpn11 block = blocks the human proteasome subunit Rpn11 | human 26S proteasome, Ub4-pepOG fluorescence polarization; 20S core pre-blocked with epoxomicin | inhibition, % at 20 µM | hit rate 0.59% among 360,000;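 active means inhibition at 20 µM, scaled to each plate's controls, above about 33%, limit read from the data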
# TPT1 inhibitor = blocks Candida albicans tRNA 2'-phosphotransferase; recombinant caTPT1, FP RNA substrate dephosphorylation; inhibition, % at 5 µM; hit rate 0.81% among 300,000;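 active means inhibition above the mean of all tested compounds plus 3 SD, set per screening campaign, cut at about 24% in these data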;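 further: plate controls were DMSO alone for no effect and ferristatin control at 100 nM for full effect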
# Rin1-Abl PPI inh = blocks binding of human Rin1 to Abl | P00519+Q13671 | TR-FRET Rin1/Abl binding, biochemical | inhibition, % at 7.35 µM | hit rate 0.4% among 360,000 | AID 588664; in the data active means inhibition above about 5%, passing the limit was not always enough
# TPT1 inh confirm = confirmation of Candida albicans TPT1 inhibitors. inhibition, % at 5 µM. recombinant caTPT1, fluorescence polarization, RNase T1 coupled. hit rate 74% among 2,400. shares compounds with TPT1 inhibitor;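 active means inhibition above the primary screen limit, the mean inhibition of all tested compounds plus 3 SD, cut at about 25% in these data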
# RNase T1 inh = counter-screen for TPT1 inhibitors: inhibitors of Aspergillus oryzae RNase T1; shares compounds with TPT1 inhibitor; RNase T1 cleavage, fluorescence polarization, 1536-well; inhibition, % at 5 µM; hit rate 83% among 2,400; AID 2153;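 active means inhibition above the solvent-only control well mean plus 3 SD, limit set per screening run, cut at about 23% in these data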;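 further: plate controls were DMSO wells with enzyme for no effect and wells without RNase T1 for full effect; inhibitors block cleavage so intact labeled substrate keeps polarization high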
# * hit, by the source's call; i = inactive; . = no result shown; + = active, no number.
SMILES,HNF4A DNA FP,Neddyl block,CSN deneddyl inh,Rpn11 block,TPT1 inhibitor,Rin1-Abl PPI inh,TPT1 inh confirm,RNase T1 inh
C[C@H]1c2cccc(O)c2C(O)=C2C(=O)[C@]3(O)C(O)=C(C(N)=O)C(=O)[C@@H](N(C)C)[C@@H]3[C@@H](O)[C@@H]21,-2,21,-4,-9,-2,5,.,.
CC(C)c1ccc(/C=C2\CC/C(=C\C=N\N(C)C)C2=O)cc1,15,-20,7,30,80*,-2,75*,82*
CCOc1cc(/C=C2\C(=O)N(c3nc(-c4ccc(Br)cc4)cs3)N=C2c2ccccc2)ccc1O,-12,-70,4,21,41*,-3,100*,104*
COc1ccc(C(=O)N/N=C/c2ccc(OC)c(COc3ccccc3)c2)cc1,4,0,3,-1,-1,-1,.,.
COc1ccc(-c2nc3ccccn3c2Cl)cc1,1,31,-4,-8,0,-2,.,.
CC1CCCc2sc3ncn(N)c(=N)c3c21 (configuration not stated),2,-6,4,-2,61*,0,16,22*
Cn1cc(/C=C2\SC(=S)N(NC(=O)c3ccccc3)C2=O)c2ccccc21,14,-37,7,20,137*,-3,55*,61*
O=C(Nc1ccc([N+](=O)[O-])cc1)c1cc(Cl)sc1Cl,-1,-27,1,-3,2,-1,.,.
Cc1ccc(CN=Cc2[nH]c3ccc(Br)c(Cl)c3c2O)cc1,46*,-61,0,9,70*,1,130*,129*
CN1CCc2c(sc(NC(=O)c3ccc4ccccc4c3)c2C(N)=O)C1,32,32,33,.,34*,-8,25*,34*
CCOC(=O)N1CCN(c2cc(=O)n(-c3cccc(C)c3)c(=O)[nH]2)CC1,2,0,-1,4,110*,-1,-3,3
CCCN(CCC)C(=O)c1ccc2c(c1)S(=O)(=O)c1ccccc1C2=O,-2,-42,4,-5,0,-4,.,.
Nc1ncnc2c1ncn2[C@@H]1O[C@H](CNC(=O)[C@H]2CCC(=O)N2)[C@@H](O)[C@H]1O,0,8,-4,-1,.,0,.,.
O=c1[nH]c2ccccc2nc1/C=C(\O)C1CC1,2,1,-3,-2,27*,-6,4,8
COc1ccc(C)cc1Nc1n[n+](-c2ccccc2)c(-c2ccc(NC(C)=O)cc2)s1,8,-7,4,17,6,-5,.,.
C=CCNc1ncnc2c1cnn2-c1cccc(C)c1,-1,.,6,2,-2,-2,.,.
C=CCC1CCC/C(=N\NS(=O)(=O)c2ccc(C)cc2)C1 (configuration not stated),1,8,-1,-11,1,-2,.,.
COc1nn(-c2nc(-c3ccccc3)cc(C(F)(F)F)n2)cc1[N+](=O)[O-],1,-9,-2,-1,55*,5,2,5
CCCN1C(=O)S/C(=C\c2ccc(N3CCOCC3)o2)C1=O,127,i,-15,.,+,1,188*,169*
Nc1nc(-c2ccccc2)c(-c2ccc([N+](=O)[O-])cc2)s1,13,-31,2,20,40*,-7,51*,69*
Cc1cc(/C=C2/C(=O)N(C)C(=S)N2C)ccc1N1CCCC1,112,-76,90,.,159*,-3,155*,142*
Cn1c(N/N=C/c2c[nH]c3ccccc23)nc2ccccc21,-3,-5,3,16,0,-5,.,.
CCOC(=O)c1c(CC(C)C)csc1/N=C/C1C(=O)CCCC1=O,3,25,17,14,126*,-2,15,20
COc1cc(/C=C(\C#N)C(=O)Nc2ccccn2)ccc1O,10,-20,12,28,34*,-2,57*,63*
O=C(Nc1ccccc1)c1cc(C2CCCCN2S(=O)(=O)c2ccc(F)cc2F)on1 (configuration not stated),2,-4,4,0,.,-1,.,.
SMILES,HNF4A DNA FP,Neddyl block,CSN deneddyl inh,Rpn11 block,TPT1 inhibitor,Rin1-Abl PPI inh,TPT1 inh confirm,RNase T1 inh
COC(=O)c1ccc(/C=C(\C#N)c2nc3ccccc3s2)cc1,-1,5,4,17,36*,1,21,29*
CC(C)NC(=O)/C(C#N)=C\c1ccc(N(C)C)o1,188,-158,117,.,153*,-20,177*,170*
CCN(CC(=O)Nc1ccc(C(=O)OC)cc1)Cc1ccccc1,-4,8,-3,6,46*,-3,8,10
COC(=O)c1sc2nc(CSc3nc4ccc(C)cc4[nH]3)[nH]c(=O)c2c1C,25,4,15,.,38*,2,33*,45*
O=S(=O)(c1ccc(-c2ccon2)s1)N1CCN(c2ccncc2)CC1,.,.,.,.,44*,.,19,26*
Nc1c(C(=O)N/N=C/c2cccnc2)oc2nc(-c3ccco3)cc(-c3ccco3)c12,-44,8,47,-48,44*,3,76*,81*
CN1/C(=C/C2CC(=O)N(c3cccc4ccccc34)C2=O)C(C)(C)c2ccccc21 (configuration not stated),18,4,19,.,38*,-2,54*,68*
Cc1cc(C)c(C(=O)COC(=O)c2nn(C)c(=O)c3ccccc23)cc1C,4,-7,-3,-2,.,0,.,.
CCCN1C(=O)S/C(=C/c2ccc(N3CCOCC3)o2)C1=O,217,-350,46,.,180*,-13,183*,166*
Cn1c2ccccc2c(=O)c2c(=O)n(-c3ccccc3)c(C3CCCCC3)nc21,1,-66,23,3,-1,-1,.,.
COC(=O)Cc1cc(C)cc2c(=O)cc(-c3ccoc3)oc12,91,.,12,.,34*,-2,53*,66*
O=C(N1CCOCC1)N1CCN(S(=O)(=O)c2ccc(Cl)cc2)CC1,-1,10,-3,-2,-3,-1,.,.
Oc1c(C=Nc2ccccc2)sc2ccccc12,37*,-4,16,.,100*,-2,127*,130*
O=C(Nc1cccc(Br)c1)Oc1cccc2cccnc12,1,2,8,0,.,-1,.,.
CCOC(=O)C1=C(C)N[C@@]2(O)c3ccccc3C(=O)[C@@]12O,-4,-5,2,3,0,3,.,.
C[C@@H]1CN([C@H](C)CO)C(=O)CCCn2cc(nn2)CO[C@H]1CN(C)S(=O)(=O)c1cccc(F)c1,-3,-4,-2,0,.,-2,.,.
Cc1ccc(/C=C/c2nc3ccccc3s2)s1,8,22,4,14,42*,-4,43*,54*
